# Measured values as given in publication PMC6904438 (Biochemistry, 2019).
# Key:
# [1] = molecular target: T1, zebrafish HDAC10 (Danio rerio, UniProt F1QCV2); assay: fixed-point N-acetylputrescine hydrolysis assay; format: biochemical
# T1 sequence (F1QCV2 1-675): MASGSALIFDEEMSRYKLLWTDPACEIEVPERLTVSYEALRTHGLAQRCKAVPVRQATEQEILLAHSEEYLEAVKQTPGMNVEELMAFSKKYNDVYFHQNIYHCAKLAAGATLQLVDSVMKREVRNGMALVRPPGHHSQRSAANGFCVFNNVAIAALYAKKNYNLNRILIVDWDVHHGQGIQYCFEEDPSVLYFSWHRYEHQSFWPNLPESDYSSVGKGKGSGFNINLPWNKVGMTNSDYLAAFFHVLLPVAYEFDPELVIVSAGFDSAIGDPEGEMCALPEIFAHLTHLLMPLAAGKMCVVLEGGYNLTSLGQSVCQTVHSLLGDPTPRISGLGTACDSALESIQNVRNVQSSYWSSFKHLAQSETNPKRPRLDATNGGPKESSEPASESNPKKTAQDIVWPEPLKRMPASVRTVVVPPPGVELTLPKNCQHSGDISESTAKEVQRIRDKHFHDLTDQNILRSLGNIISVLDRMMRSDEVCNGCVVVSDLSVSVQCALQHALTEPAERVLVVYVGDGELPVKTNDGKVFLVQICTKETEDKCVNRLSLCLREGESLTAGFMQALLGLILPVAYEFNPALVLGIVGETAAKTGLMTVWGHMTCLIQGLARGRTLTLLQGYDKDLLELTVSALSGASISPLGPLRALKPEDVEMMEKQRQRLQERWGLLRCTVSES
# In short: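 N-acetylputrescine 800 μM added; quenched after 45–60 min with sodium bicarbonate plus dansyl chloride, 50 °C 1 h. Dansylated product quantified by LC-MS; IC50 from logistic nonlinear regression.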
# [2] = stability in aqueous solution by mass spectrometry; format: physicochemical
# [3] = ratio of IC50 values against zebrafish HDAC10
smiles,measurement,setting,value
"NCCCNCCCCCC(=O)C(F)(F)F [compound 1, 7-[(3-aminopropyl)amino]-1,1,1-trifluoroheptan-2-one]",IC50,[1],80 ± 10 nM
same,fold greater inhibitory potency than methylketone 2 or methoxymethylketone 3,[1]; [3],at least 29 fold
"CC(=O)CCCCCNCCCN [compound 2, 7-[(3-aminopropyl)amino]heptan-2-one]",IC50,[1],2300 ± 200 nM
"COCC(=O)CCCCCNCCCN [compound 3, 7-[(3-aminopropyl)amino]-1-methoxyheptan-2-one]",IC50,[1],35000 ± 100 nM
"NCCCNCCCCCB(O)O [compound 4, 5-[(3-aminopropyl)amino]pentylboronic acid]",IC50,[1],400000 ± 70000 nM
"NCCCNCCCCCS [compound 6, 5-[(3-aminopropyl)amino]pentane-1-thiol]",stability in aqueous solution,[2],susceptible to oxidation and begins to forms a disulfide in aqueous solution
same,IC50,[1],370 ± 20 nM
"CC(=O)SCCCCCNCCCN [compound 7, S-{5-[(3-aminopropyl)amino]pentyl} thioacetate]",stability in aqueous solution,[2],stable in aqueous solution
same,IC50,[1],30 ± 10 nM
same,fold difference in potencies between inhibitors 7 and 6,[1]; [3],12 fold
